pKi: −log10 of the molar value.

Assay [1] has as its target T1, Sodium-dependent dopamine transporter (Homo sapiens, UniProt Q01959). The assay can be described thus: Inhibition of [3H]DA uptake in human DAT expressed in COS1 cell membrane. In kind it is functional, cell-based, COS-1. The gist of the method:
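Intact COS-1 cells stably expressing hDAT, grown two days at 37 °C, washed in PBSCM pH 7.4. Drug dilutions preincubated 30 min, then 30–100 nM [3H]DA added with drug. Uptake 10 min at 20 °C, stopped by aspiration and washing. Accumulated radioactivity counted after solubilising cells in scintillant. IC50 determined.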

The target in assay [2] is T1, Sodium-dependent dopamine transporter. Nature of the assay: Displacement of [125I]RTI55 from human DAT expressed in COS1 cell membrane. In kind it is cell membranes, COS-1. The gist of the method: (§1)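 Membranes from COS-1 cells stably transfected with hDAT or hSERT (pIRES, blasticidin selection), homogenised and washed, resuspended in PBSCM. Filtration onto PEI-soaked GF/B filters, scintillation counting.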
On the technique in general: Loss of bound radioactivity is the signal in a displacement assay; it reports binding, not function.

Assay [3] addresses T2, Sodium-dependent serotonin transporter (Homo sapiens, UniProt P31645). Nature of the assay: Displacement of [125I]RTI55 from human SERT expressed in COS1 cell membrane. It counts as cell membranes, COS-1. The gist of the method:
as §1

The target of assay [4] is T3, Sodium-dependent noradrenaline transporter (Homo sapiens, UniProt P23975). The assay can be described thus: Inhibition of [3H]DA uptake in human NET expressed in COS1 cell membrane. It counts as functional, cell-based, COS-1.
Assay [5] deals with T2, Sodium-dependent serotonin transporter. The assay can be described thus: Inhibition of [3H]SER uptake in human SERT expressed in COS1 cell membrane. In kind it is functional, cell-based, COS-1. In a few lines: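 Intact COS-1 cells stably expressing hSERT, grown two days at 37 °C, washed in PBSCM pH 7.4. Drug dilutions preincubated 30 min, then 30–100 nM [3H]5-HT added with drug. Uptake 10 min at 20 °C, stopped by aspiration and washing. Accumulated radioactivity counted after solubilising cells in scintillant. IC50 determined.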

Assay [6] concerns the target T3, Sodium-dependent noradrenaline transporter. Nature of the assay: Displacement of [125I]RTI55 from human NET expressed in COS1 cell membrane. In kind it is cell membranes, COS-1.

T3 sequence (P23975 whole entry): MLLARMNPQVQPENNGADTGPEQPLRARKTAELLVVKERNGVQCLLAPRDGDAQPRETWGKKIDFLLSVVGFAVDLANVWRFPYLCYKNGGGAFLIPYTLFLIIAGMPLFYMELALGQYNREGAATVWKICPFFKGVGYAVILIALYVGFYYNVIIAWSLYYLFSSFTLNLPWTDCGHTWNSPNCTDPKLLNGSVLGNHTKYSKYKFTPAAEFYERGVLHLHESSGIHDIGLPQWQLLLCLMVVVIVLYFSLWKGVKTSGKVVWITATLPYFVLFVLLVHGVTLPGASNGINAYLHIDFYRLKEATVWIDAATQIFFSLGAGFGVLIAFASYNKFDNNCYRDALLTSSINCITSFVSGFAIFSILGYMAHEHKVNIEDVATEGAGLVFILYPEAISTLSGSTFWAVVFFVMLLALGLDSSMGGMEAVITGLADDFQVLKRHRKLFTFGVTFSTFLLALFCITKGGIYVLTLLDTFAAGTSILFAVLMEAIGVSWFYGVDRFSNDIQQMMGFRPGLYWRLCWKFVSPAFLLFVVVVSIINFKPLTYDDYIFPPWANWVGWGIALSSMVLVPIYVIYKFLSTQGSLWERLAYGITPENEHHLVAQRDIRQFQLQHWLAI
T2 sequence (P31645 whole entry): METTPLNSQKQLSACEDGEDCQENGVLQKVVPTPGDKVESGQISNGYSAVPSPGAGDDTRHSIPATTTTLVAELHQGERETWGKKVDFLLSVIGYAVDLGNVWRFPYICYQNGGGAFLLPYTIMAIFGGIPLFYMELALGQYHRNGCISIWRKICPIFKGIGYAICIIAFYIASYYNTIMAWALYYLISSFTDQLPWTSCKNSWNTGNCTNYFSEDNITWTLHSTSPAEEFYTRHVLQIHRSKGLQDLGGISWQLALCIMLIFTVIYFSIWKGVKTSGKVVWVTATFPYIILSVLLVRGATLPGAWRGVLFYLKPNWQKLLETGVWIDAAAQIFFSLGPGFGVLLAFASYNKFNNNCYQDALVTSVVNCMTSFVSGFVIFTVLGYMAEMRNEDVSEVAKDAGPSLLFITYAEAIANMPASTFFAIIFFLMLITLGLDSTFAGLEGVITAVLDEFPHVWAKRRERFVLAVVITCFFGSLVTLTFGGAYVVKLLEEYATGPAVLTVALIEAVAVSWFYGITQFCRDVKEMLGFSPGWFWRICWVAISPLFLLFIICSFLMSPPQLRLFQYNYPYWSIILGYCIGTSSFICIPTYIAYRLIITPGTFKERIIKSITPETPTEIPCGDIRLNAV
T1 sequence (Q01959 whole entry): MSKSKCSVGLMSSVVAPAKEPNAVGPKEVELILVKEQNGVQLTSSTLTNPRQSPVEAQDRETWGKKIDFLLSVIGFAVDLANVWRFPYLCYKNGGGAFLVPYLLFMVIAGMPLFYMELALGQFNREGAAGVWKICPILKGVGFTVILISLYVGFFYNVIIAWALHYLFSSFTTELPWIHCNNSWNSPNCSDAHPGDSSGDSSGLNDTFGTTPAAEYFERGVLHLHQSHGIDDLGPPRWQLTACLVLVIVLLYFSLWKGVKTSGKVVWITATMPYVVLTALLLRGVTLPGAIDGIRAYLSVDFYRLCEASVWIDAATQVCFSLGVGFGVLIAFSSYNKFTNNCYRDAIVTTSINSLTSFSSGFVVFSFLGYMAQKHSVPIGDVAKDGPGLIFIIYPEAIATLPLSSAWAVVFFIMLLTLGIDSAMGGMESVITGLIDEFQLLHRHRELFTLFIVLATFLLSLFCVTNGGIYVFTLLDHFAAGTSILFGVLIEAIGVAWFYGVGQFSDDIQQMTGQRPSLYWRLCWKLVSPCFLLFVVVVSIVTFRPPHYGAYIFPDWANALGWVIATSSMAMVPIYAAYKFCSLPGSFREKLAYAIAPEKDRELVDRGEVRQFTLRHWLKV

As to `COC(=O)C1=C(c2ccc(C(C)=O)cc2)CCC1`, the pKi in assay [1] is 4.31; in assay [2] it was 3.47; in assay [3], 3.53; in assay [4], 3.19; in assay [5], 2.94; in assay [6], 3.62.

As usually defined, the pKi is −log10 of the Ki, conventionally taken in molar units. The low end stands for a large Ki, the high end for a small Ki.
